Results from ChEMBL document CHEMBL1152689, “Synthesis, tautomerism, and antimicrobial, anti-HCV, anti-SSPE, antioxidant, and antitumor activities of arylazobenzosuberones” (Bioorg Med Chem, 2009).
pIC50: −log10 of the molar value. In brackets after ≈: the same amount, converted by molar mass. Activity calls are given as the source filed them. The calls are words filed in the database; no cut-off is given here.

Key:
MC-38 = test: Antitumor activity against mouse Colon 38 cells implanted in iv dosed C57BL/6 mouse administered as single dose; format: functional, organism-based
In short: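 Female C57BL/6 mice, 6 weeks old, given about 30 mg Colon 38 tumor tissue s.c. in the flank. Randomized into groups of n = 5 when tumors reached about 300 mm3 (day 1). Compound in 5% glucose given as a single iv tail-vein dose on day 1; controls received 5% glucose. Tumor volume = (length × width²)/2 and body weight tracked.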

Aspergillus fumigatus [1] = test: Antimicrobial activity against Aspergillus fumigatus at 2.5 ug/mL by agar diffusion method; format: functional; settings: read-out: IZ
[2] = Antioxidant activity assessed as inhibition of peroxynitrite-mediated 3-nitrotyrosine formation by HPLC; format: functional
In short: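 Tyrosine and peroxynitrite, each 100 µM, reacted with compound at 0–300 µM in 100 mM phosphate buffer pH 7.4 at 37 °C for 15 min. Peroxynitrite made from acidified H2O2 plus KNO2, quenched with NaOH, and kept on ice no longer than 30 min before use.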

Aspergillus fumigatus [3] = test: Antimicrobial activity against Aspergillus fumigatus by agar diffusion method; format: functional
In short: (§1)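 Agar diffusion on plates against bacteria and fungi. MIC taken as the lowest concentration giving no visible growth on the plate.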

[4] = system: Syncephalastrum racemosum; test: Antimicrobial activity against Syncephalastrum racemosum at 1.25 ug/mL by agar diffusion method; format: functional; settings: read-out: IZ
Measles morbillivirus = test: Antiviral activity against Measles virus infected in intracranially dosed hamster assessed as inhibition of subacute sclerosing panencephalitis; format: functional
In short: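 Hamsters under ether anesthesia injected intracranially, into the subarachnoid space at 2 mm depth, at 5, 10 and 20 mg/kg/day for 10 days. Four animals per group sacrificed on days 1–20. Brains homogenized in PBS and centrifuged, supernatant deproteinized with ethanol, then MIC in brain tissue determined by HPLC and bioassay.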

Bacillus subtilis [5] = test: Antimicrobial activity against Bacillus subtilis at 2.5 ug/mL by agar diffusion method; format: functional; settings: read-out: IZ
Escherichia coli [6] = test: Antimicrobial activity against Escherichia coli at 5 ug/mL by agar diffusion method; format: functional; settings: read-out: IZ
[7] = system: Syncephalastrum racemosum; test: Antimicrobial activity against Syncephalastrum racemosum by agar diffusion method; format: functional; in short: as §1
Bacillus subtilis [8] = test: Antimicrobial activity against Bacillus subtilis at 1.25 ug/mL by agar diffusion method; format: functional; settings: read-out: IZ
Candida albicans [9] = test: Antimicrobial activity against Candida albicans at 2.5 ug/mL by agar diffusion method; format: functional; settings: read-out: IZ
Hepatitis C virus = test: Antiviral activity against HCV by cell based replicon assay; format: functional, Hepacivirus hominis
In short: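 HCV replicon cells plated at 1×10^4 per well. Next day incubated at 37 °C with serially diluted compound in DMEM with 2% FBS and 0.5% DMSO. HCV RNA copy number measured by quantitative RT-PCR on total cellular RNA. Each point is the average of five replicates. Cytotoxicity measured by MTS in parallel.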

Penicillium italicum [10] = test: Antimicrobial activity against Penicillium italicum at 1.25 ug/mL by agar diffusion method; format: functional; settings: read-out: IZ
Candida albicans [11] = test: Antimicrobial activity against Candida albicans at 1.25 ug/mL by agar diffusion method; format: functional; settings: read-out: IZ
Candida albicans [12] = test: Antimicrobial activity against Candida albicans at 5 ug/mL by agar diffusion method; format: functional; settings: read-out: IZ
Aspergillus fumigatus [13] = test: Antimicrobial activity against Aspergillus fumigatus at 5 ug/mL by agar diffusion method; format: functional; settings: read-out: IZ
Candida albicans [14] = test: Antimicrobial activity against Candida albicans by agar diffusion method; format: functional; in short: as §1
Staphylococcus aureus [15] = test: Antimicrobial activity against Staphylococcus aureus at 2.5 ug/mL by agar diffusion method; format: functional; settings: read-out: IZ
Aspergillus fumigatus [16] = test: Antimicrobial activity against Aspergillus fumigatus at 1.25 ug/mL by agar diffusion method; format: functional; settings: read-out: IZ
Pseudomonas aeruginosa [17] = test: Antimicrobial activity against Pseudomonas aeruginosa at 2.5 ug/mL by agar diffusion method; format: functional; settings: read-out: IZ
Staphylococcus aureus [18] = test: Antimicrobial activity against Staphylococcus aureus at 1.25 ug/mL by agar diffusion method; format: functional; settings: read-out: IZ
[19] = system: Syncephalastrum racemosum; test: Antimicrobial activity against Syncephalastrum racemosum at 2.5 ug/mL by agar diffusion method; format: functional; settings: read-out: IZ
Staphylococcus aureus [20] = test: Antimicrobial activity against Staphylococcus aureus at 5 ug/mL by agar diffusion method; format: functional; settings: read-out: IZ
Pseudomonas aeruginosa [21] = test: Antimicrobial activity against Pseudomonas aeruginosa at 5 ug/mL by agar diffusion method; format: functional; settings: read-out: IZ
[22] = system: Syncephalastrum racemosum; test: Antimicrobial activity against Syncephalastrum racemosum at 5 ug/mL by agar diffusion method; format: functional; settings: read-out: IZ
Staphylococcus aureus [23] = test: Antimicrobial activity against Staphylococcus aureus by agar diffusion method; format: functional; in short: as §1
[24] = system: Radical scavenging activity; test: Antioxidant activity assessed as DPPH free radical scavenging activity by measuring reduction in DPPH absorbance by ELISA relative to untreated control; format: functional; set-up: concentration or dose not given beside the values
In short: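 Test compounds dissolved in DMSO, ascorbic acid standard in water, both serially diluted. 10 µl sample added to 90 µl of 100 µM DPPH in methanol and kept in the dark at 37 °C for 30 min. Absorbance read at 515 nm. Blank is DMSO plus DPPH. % reduction = (A_B − A_A)/A_B × 100. Run in triplicate.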

Penicillium italicum [25] = test: Antimicrobial activity against Penicillium italicum at 2.5 ug/mL by agar diffusion method; format: functional; settings: read-out: IZ
Bacillus subtilis [26] = test: Antimicrobial activity against Bacillus subtilis by agar diffusion method; format: functional; in short: as §1
Escherichia coli [27] = test: Antimicrobial activity against Escherichia coli at 2.5 ug/mL by agar diffusion method; format: functional; settings: read-out: IZ
Bacillus subtilis [28] = test: Antimicrobial activity against Bacillus subtilis at 5 ug/mL by agar diffusion method; format: functional; settings: read-out: IZ
Penicillium italicum [29] = test: Antimicrobial activity against Penicillium italicum at 5 ug/mL by agar diffusion method; format: functional; settings: read-out: IZ
Escherichia coli [30] = test: Antimicrobial activity against Escherichia coli at 1.25 ug/mL by agar diffusion method; format: functional; settings: read-out: IZ
Pseudomonas aeruginosa [31] = test: Antimicrobial activity against Pseudomonas aeruginosa at 1.25 ug/mL by agar diffusion method; format: functional; settings: read-out: IZ
[32] = target: T1, DNA topoisomerase 1 (Homo sapiens) (UniProt P11387); test: Inhibition of topoisomerase 1 relative to etoposide
T1 sequence (whole entry): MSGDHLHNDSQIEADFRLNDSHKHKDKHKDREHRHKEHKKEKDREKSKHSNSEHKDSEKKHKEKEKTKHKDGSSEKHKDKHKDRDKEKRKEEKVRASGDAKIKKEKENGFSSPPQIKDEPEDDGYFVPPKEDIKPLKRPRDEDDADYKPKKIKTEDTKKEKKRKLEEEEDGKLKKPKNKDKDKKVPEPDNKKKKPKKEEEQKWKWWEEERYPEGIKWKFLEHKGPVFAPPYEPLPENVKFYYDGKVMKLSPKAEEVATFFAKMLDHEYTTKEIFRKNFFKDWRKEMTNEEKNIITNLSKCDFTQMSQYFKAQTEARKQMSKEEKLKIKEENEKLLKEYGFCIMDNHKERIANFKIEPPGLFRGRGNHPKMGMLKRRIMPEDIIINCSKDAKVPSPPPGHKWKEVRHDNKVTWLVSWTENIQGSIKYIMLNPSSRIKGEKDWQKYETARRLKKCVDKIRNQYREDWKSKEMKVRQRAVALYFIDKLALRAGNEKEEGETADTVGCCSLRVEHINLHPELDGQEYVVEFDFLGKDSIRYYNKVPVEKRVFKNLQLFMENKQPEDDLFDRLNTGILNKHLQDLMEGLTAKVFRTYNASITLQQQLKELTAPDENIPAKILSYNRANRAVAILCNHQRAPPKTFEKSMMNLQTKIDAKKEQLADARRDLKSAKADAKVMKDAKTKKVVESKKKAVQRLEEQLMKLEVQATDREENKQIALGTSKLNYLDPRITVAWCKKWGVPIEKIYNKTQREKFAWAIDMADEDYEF

Penicillium italicum [33] = test: Antimicrobial activity against Penicillium italicum by agar diffusion method; format: functional; in short: as §1
[34] = target: DNA topoisomerase 2-alpha (Mus musculus) (UniProt Q01320); test: Inhibition of topoisomerase 2 from mouse P388 cells assessed as relaxation of pBR322 DNA by agarose gel electrophoresis relative to etoposide; format: cell-based
DNA topoisomerase 2-alpha (Mus musculus), sequence (Q01320 whole entry): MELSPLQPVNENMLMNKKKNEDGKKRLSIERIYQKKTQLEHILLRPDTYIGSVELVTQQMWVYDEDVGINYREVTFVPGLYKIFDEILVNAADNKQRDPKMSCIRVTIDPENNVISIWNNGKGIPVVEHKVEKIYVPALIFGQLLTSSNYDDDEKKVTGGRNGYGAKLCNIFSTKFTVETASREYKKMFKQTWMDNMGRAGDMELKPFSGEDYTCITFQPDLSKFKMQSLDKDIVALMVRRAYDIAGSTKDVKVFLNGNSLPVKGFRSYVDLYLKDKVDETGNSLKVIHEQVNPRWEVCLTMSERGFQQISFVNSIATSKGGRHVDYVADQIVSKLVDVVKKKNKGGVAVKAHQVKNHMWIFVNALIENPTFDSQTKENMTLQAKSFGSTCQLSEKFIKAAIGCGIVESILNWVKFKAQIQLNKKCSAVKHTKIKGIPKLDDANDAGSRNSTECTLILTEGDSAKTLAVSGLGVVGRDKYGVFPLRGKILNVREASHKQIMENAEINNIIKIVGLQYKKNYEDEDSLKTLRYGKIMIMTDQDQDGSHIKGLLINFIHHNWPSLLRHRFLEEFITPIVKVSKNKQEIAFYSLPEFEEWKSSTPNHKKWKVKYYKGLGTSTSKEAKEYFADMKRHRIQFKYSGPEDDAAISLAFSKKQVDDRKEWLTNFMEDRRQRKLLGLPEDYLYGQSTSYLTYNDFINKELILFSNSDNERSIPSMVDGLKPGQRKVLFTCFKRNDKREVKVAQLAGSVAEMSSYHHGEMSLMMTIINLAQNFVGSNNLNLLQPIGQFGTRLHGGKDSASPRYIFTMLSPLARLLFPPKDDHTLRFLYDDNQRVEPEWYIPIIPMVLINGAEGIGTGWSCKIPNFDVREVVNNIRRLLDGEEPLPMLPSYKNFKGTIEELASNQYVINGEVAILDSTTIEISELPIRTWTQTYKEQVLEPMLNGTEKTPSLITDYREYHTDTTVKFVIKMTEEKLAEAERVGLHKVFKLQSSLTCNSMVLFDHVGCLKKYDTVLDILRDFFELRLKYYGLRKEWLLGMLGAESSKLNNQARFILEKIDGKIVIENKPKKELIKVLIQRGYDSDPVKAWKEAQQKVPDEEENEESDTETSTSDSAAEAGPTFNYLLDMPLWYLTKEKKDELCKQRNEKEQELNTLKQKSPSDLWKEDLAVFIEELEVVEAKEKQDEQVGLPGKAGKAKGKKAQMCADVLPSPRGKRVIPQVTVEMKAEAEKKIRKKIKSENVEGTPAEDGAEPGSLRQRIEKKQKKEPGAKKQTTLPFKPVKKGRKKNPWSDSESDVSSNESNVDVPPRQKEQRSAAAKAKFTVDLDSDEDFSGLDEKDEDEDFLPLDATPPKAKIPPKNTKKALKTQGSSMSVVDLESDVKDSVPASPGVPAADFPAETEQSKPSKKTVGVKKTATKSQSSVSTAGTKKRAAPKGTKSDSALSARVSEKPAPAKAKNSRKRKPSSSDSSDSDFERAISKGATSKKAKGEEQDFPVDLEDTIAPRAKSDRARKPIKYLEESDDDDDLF
In short: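 Topoisomerase II purified from P388 cells. One unit relaxes 0.125 µg supercoiled pBR322 DNA, incubated with or without inhibitor at 30 °C for 1 h in 50 mM Tris-HCl pH 8.0, 100 mM KCl, 10 mM MgCl2, 0.5 mM DTT, 1 mM ATP and 30 µg/ml BSA. Products run on 0.7% agarose in TBE, stained with ethidium bromide and imaged under UV.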

pIC50 [2]	MIC (Aspergillus fumigatus [3])	MIC (Measles morbillivirus)	MIC [7]	MIC (Hepatitis C virus)	MIC (Candida albicans [14])	SMILES	Activity (MC-38)	zone of inhibition at 2.5 µg/mL (Aspergillus fumigatus [1])	zone of inhibition at 1.25 µg/mL [4]	zone of inhibition at 2.5 µg/mL (Bacillus subtilis [5])	zone of inhibition at 5 µg/mL (Escherichia coli [6])	zone of inhibition at 1.25 µg/mL (Bacillus subtilis [8])	zone of inhibition at 2.5 µg/mL (Candida albicans [9])	zone of inhibition at 1.25 µg/mL (Penicillium italicum [10])	zone of inhibition at 1.25 µg/mL (Candida albicans [11])	zone of inhibition at 5 µg/mL (Candida albicans [12])	zone of inhibition at 5 µg/mL (Aspergillus fumigatus [13])	zone of inhibition at 2.5 µg/mL (Staphylococcus aureus [15])	zone of inhibition at 1.25 µg/mL (Aspergillus fumigatus [16])	zone of inhibition at 2.5 µg/mL (Pseudomonas aeruginosa [17])	also measured
4.25	0.625 µg/mL (≈ 2.04 µM)	6.12 µg/mL (≈ 20 µM)	0.313 µg/mL (≈ 1.02 µM)	1.09 µg/mL (≈ 3.56 µM)	1.25 µg/mL (≈ 4.08 µM)	CC(=O)c1ccc(N/N=C2\CCCc3ccccc3C2=O)cc1	Active	11 mm	6 mm	10 mm	12 mm	7 mm	7 mm	4 mm	3 mm	10 mm	20 mm	8 mm	6 mm	0 mm	zone of inhibition at 1.25 µg/mL (Staphylococcus aureus [18]): 5 mm; zone of inhibition at 2.5 µg/mL [19]: 9 mm; zone of inhibition at 5 µg/mL (Staphylococcus aureus [20]): 15 mm; zone of inhibition at 5 µg/mL (Pseudomonas aeruginosa [21]): 0 mm; zone of inhibition at 5 µg/mL [22]: 16 mm; MIC (Staphylococcus aureus [23]): 0.625 µg/mL (≈ 2.04 µM); Activity [24]: 81%; zone of inhibition at 2.5 µg/mL (Penicillium italicum [25]): 6 mm; MIC (Bacillus subtilis [26]): 0.313 µg/mL (≈ 1.02 µM); zone of inhibition at 2.5 µg/mL (Escherichia coli [27]): 0 mm; zone of inhibition at 5 µg/mL (Bacillus subtilis [28]): 16 mm; zone of inhibition at 5 µg/mL (Penicillium italicum [29]): 17 mm; zone of inhibition at 1.25 µg/mL (Escherichia coli [30]): 0 mm; zone of inhibition at 1.25 µg/mL (Pseudomonas aeruginosa [31]): 0 mm; Ratio [32]: 4.3; MIC (Penicillium italicum [33]): 1.25 µg/mL (≈ 4.08 µM); Ratio [34]: 4.33
4.25	0.313 µg/mL (≈ 1.12 µM)	7.06 µg/mL (≈ 25.4 µM)	0.625 µg/mL (≈ 2.25 µM)	1.14 µg/mL (≈ 4.1 µM)	1.25 µg/mL (≈ 4.49 µM)	Cc1ccc(N/N=C2\CCCc3ccccc3C2=O)cc1	Active	13 mm	7 mm	6 mm	7 mm	4 mm	6 mm	0 mm	2 mm	14 mm	22 mm	8 mm	9 mm	0 mm	zone of inhibition at 1.25 µg/mL (Staphylococcus aureus [18]): 5 mm; zone of inhibition at 2.5 µg/mL [19]: 12 mm; zone of inhibition at 5 µg/mL (Staphylococcus aureus [20]): 12 mm; zone of inhibition at 5 µg/mL (Pseudomonas aeruginosa [21]): 0 mm; zone of inhibition at 5 µg/mL [22]: 18 mm; MIC (Staphylococcus aureus [23]): 0.625 µg/mL (≈ 2.25 µM); Activity [24]: 80.1%; zone of inhibition at 2.5 µg/mL (Penicillium italicum [25]): 0 mm; MIC (Bacillus subtilis [26]): 0.625 µg/mL (≈ 2.25 µM); zone of inhibition at 2.5 µg/mL (Escherichia coli [27]): 0 mm; zone of inhibition at 5 µg/mL (Bacillus subtilis [28]): 16 mm; zone of inhibition at 5 µg/mL (Penicillium italicum [29]): 0 mm; zone of inhibition at 1.25 µg/mL (Escherichia coli [30]): 0 mm; zone of inhibition at 1.25 µg/mL (Pseudomonas aeruginosa [31]): 0 mm; Ratio [32]: 4.2; Ratio [34]: 4.27
